17 molecules from ChEMBL document CHEMBL2375270, “Structure-based design, SAR analysis and antitumor activity of PI3K/mTOR dual inhibitors from 4-methylpyridopyrimidinone series” (Bioorg Med Chem Lett, 2013) can be followed below.

Each structure is given as a SMILES string.

One data set has as its system Plasma. The data set is described as follows: Drug metabolism in human plasma assessed as formation of glucuronide conjugate at 8 mg, po qd for 21 days by HPLC analysis. The format is ADME, organism-based. The note with it: in vivo, 504 h. The gist of the method:
(§1)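 Human plasma came from patients given 8 mg once daily in a clinical dose-escalation study. Metabolites were profiled from the total ion chromatogram. Peaks were assigned by retention time and molecular ion (m/z) against reference standards and parent drug.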
Take `COc1ccc(-c2cc3c(C)nc(N)nc3n([C@H]3CC[C@H](OCCO)CC3)c2=O)cn1` [PF-04691502]: the Drug metabolism entry is given as “Active”.

For the next data set, the system named is Plasma. The data set is described as follows: Drug metabolism in human plasma assessed as formation of 2-((trans)-4-(2-amino-6-(6-methoxypyridin-3-yl)-4-methyl-7-oxopyrido[2,3-d]pyrimidin-8(7H)-yl)cyclohexyloxy)acetic acid at 8 mg, po qd for 21 days by HPLC analysis. The format is ADME, organism-based. The note with it: in vivo, 504 h. The gist of the method:
as §1
For the molecule `COc1ccc(-c2cc3c(C)nc(N)nc3n([C@H]3CC[C@H](OCCO)CC3)c2=O)cn1` [PF-04691502], the Drug metabolism entry was “Active”.

Test system in another data set: not listed separately
The data set is described as follows: Permeability across dog RRCK cells. Format: ADME, cell-based, Canis lupus familiaris, MDCKII-LE. The note with it: MDCK, read-out: permeability.
For the molecule `COc1ncc(-c2cc3c(C)nc(N)nc3n([C@H]3CC[C@H](OCO)CC3)c2=O)cn1`, the Papp stood at 21.3 ×10⁻⁶ cm/s.
On to `Cc1nc(N)nc2c1cc(-c1cnc3ccccc3c1)c(=O)n2[C@H]1CC[C@H](OCC(N)=O)CC1`, for which the Papp was determined as 9.02 ×10⁻⁶ cm/s.
As to `COc1ncc(-c2cc3c(C)nc(N)nc3n([C@H]3CC[C@H](OCC(N)=O)CC3)c2=O)cn1`, the Papp was 29.8 ×10⁻⁶ cm/s.
In the case of `COc1ncc(-c2cc3c(C)nc(N)nc3n([C@H]3CC[C@H](OCC(N)=O)CC3)c2=O)cc1F`, the Papp turned out to be 26.2 ×10⁻⁶ cm/s.
Consider `COc1ccc(-c2cc3c(C)nc(N)nc3n([C@H]3CC[C@H](OCC(N)=O)CC3)c2=O)cn1`, for which the Papp turned out to be 4.58 ×10⁻⁶ cm/s.
Take `Cc1nc(N)nc2c1cc(-c1cnc3ccccc3c1)c(=O)n2[C@H]1CC[C@@H](OCC(N)=O)CC1`: the Papp turned out to be 4.57 ×10⁻⁶ cm/s.
For `COc1ncc(-c2cc3c(C)nc(N)nc3n([C@H]3CC[C@@H](OCC(N)=O)CC3)c2=O)cn1`, the Papp stood at 30.1 ×10⁻⁶ cm/s.
For `Cc1nc(N)nc2c1cc(-c1cn[nH]c1)c(=O)n2[C@H]1CC[C@@H](OCC(N)=O)CC1`, the Papp was determined as 0.151 ×10⁻⁶ cm/s.
`COc1ncc(-c2cc3c(C)nc(N)nc3n([C@H]3CC[C@@H](OCC(N)=O)CC3)c2=O)cc1F`: the Papp was 26.2 ×10⁻⁶ cm/s.
As for `COc1ccc(-c2cc3c(C)nc(N)nc3n([C@H]3CC[C@@H](OCC(N)=O)CC3)c2=O)cn1`, the Papp worked out at 30.3 ×10⁻⁶ cm/s.
In the case of `Cc1nc(N)nc2c1cc(-c1cnc3ccccc3c1)c(=O)n2[C@H]1CC[C@H](OCO)CC1`, the Papp worked out at 19.7 ×10⁻⁶ cm/s.
For the molecule `Cc1nc(N)nc2c1cc(-c1cnc3ccccc3c1)c(=O)n2[C@H]1CC[C@@H](OCO)CC1`, the Papp came out at 41.6 ×10⁻⁶ cm/s.
As for `Cc1nc(N)nc2c1cc(-c1cnn(C)c1)c(=O)n2[C@H]1CC[C@@H](OCO)CC1`, the Papp came to 23.3 ×10⁻⁶ cm/s.
Turning to `Cc1nc(N)nc2c1cc(-c1cn[nH]c1)c(=O)n2[C@H]1CC[C@@H](OCO)CC1`, the Papp was 12.6 ×10⁻⁶ cm/s.
On to `COc1ccc(-c2cc3c(C)nc(N)nc3n([C@H]3CC[C@H](OCC(=O)O)CC3)c2=O)cn1`, for which the Papp was determined as 0.295 ×10⁻⁶ cm/s.

Test system in a further data set: not listed separately
The data set is described as follows: Oral bioavailability in rat. Format: ADME, organism-based. The conditions noted are these: in vivo.
As a reminder, the bioavailability is dose-corrected exposure relative to a reference, in per cent. Take `COc1ncc(-c2cc3c(C)nc(N)nc3n([C@H]3CC[C@H](OCO)CC3)c2=O)cc1F`: the bioavailability was determined as 79%.

Test system in a further data set: not listed separately
The data set is described as follows: Volume of distribution at steady state in rat. The format is ADME, organism-based. The conditions noted are these: in vivo, read-out: Vdss.
Regarding `COc1ncc(-c2cc3c(C)nc(N)nc3n([C@H]3CC[C@H](OCO)CC3)c2=O)cc1F`, the Vd came to 4.08 L/kg.

Test system in the next data set: not listed separately
Kind of data set: Toxicity against nu/nu mouse. Format: organism-based. The note with it: in vivo. The gist of the method: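 Tolerability assessed in mice bearing U87 xenografts during tumour growth inhibition studies. Groups received vehicle or 1, 3 or 10 mg/kg. Plasma free drug levels and AKT phosphorylation were sampled at 1 h and 24 h in the top-dose group.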
In turn, `COc1ncc(-c2cc3c(C)nc(N)nc3n([C@H]3CC[C@H](OCO)CC3)c2=O)cc1F` yielded an MTD of 10 mg/kg.
